Source: PubChem BioAssay
Sampled rows, rich in hits. Any-hit rate of the full collection: about 4.7%.
Cl transport mod: modulates chloride dependent transport by human KCC2; AID 1456; B-score of Tl+ flux slope (higher = more flux/activation; lower = inhibition) at 10 µM; Q9H2X9; actives 2.2% (n = 190,000); KCC2 cells, thallium flux FluoZin-2 fluorescence;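 active = thallium flux slope and its plate-corrected score both differing from the plate sample mean at a set confidence after two filtering rounds, in either direction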;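 note: slope of fluorescence scaled to starting intensity during 10 to 20 s after thallium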
MrgX1 ag: human MrgX1 receptor agonism, primary screen | Q96LB2 | MrgX1-HEK293 cells, Fluo-4 calcium fluorescence, agonist mode; hits give high values | B-score at 10 µM | actives 0.44% (n = 310,000) | AID 588627;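 active = calcium response B-score plate-corrected fluorescence ratio at least 3 library SD, with starting fluorescence B-score inside 5 SD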
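Material: MrgX1-expressing HEK293 cells; input: 15,000 cells per well; doses: test compound given as first of three sequential additions; schedule: overnight plating before 1 h dye loading; technique: Fluo-4 NW calcium-flux fluorescence, kinetic read; evaluation: baseline-normalised fluorescence change ratio, B-scored; control set: plate-wise positive and negative controls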
RGS4 pot: potentiators or activators of RGS4; B-score at 10 µM; AID 463111; actives 0.92% (n = 310,000); HEK293 M3R/inducible RGS4, carbachol calcium flux Fluo4; hits give low values;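 active = B-score of the integrated calcium signal more than 4 SD below the library mean, with starting fluorescence not abnormally high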;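 note: negative B-score means reduced calcium response which marks RGS4 activation or potentiation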
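Reagent: ECmax carbachol challenge; Test system: M3R-expressing HEK293 line, RGS4 induced by doxycycline; Schedule: overnight RGS4 induction, 30 min dye load 37 °C, 20 min compound RT; Detection: calcium dye Fluo4 fluorescence; Read-out: Agonist-evoked peak-minus-minimum fluorescence over baseline, integrated ratio, B score.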
MrgX1 PAM: human MrgX1 positive allosteric modulation, primary screen; MrgX1-HEK293, Fluo-4 calcium flux, FDSS; hits give high values; AID 588675; actives 0.63% (n = 310,000); B-score at 10 µM; Q96LB2;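 active = plate-corrected calcium response at least 3 library SD above typical, normal starting fluorescence, not activating the receptor alone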;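 note: compound read alongside a low EC10 to EC30 dose of BAM8-22 agonist; peak minus trough fluorescence over baseline measured at the second addition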
MrgX1 antag: human MrgX1 receptor antagonism, primary screen; Q96LB2; actives 1.3% (n = 310,000); MRGX1-HEK293 calcium flux, Fluo-4, BAM8-22 antagonism; hits give low values; B-score at 10 µM;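 active = calcium-response B-score plate-corrected more than 3 library SD below zero, starting fluorescence within 5 deviations, no agonist response on first addition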;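 note: peak minus trough fluorescence over baseline after final BAM8-22 challenge near maximal dose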
RGS4 inh: inhibitors of human RGS4 | actives 0.45% (n = 310,000) | HEK293 M3R/RGS4 inducible, Fluo-4 calcium flux; hits give high values; triggered by carbachol at its EC20 | AID 463165 | P49798 | B-score at 10 µM;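 active = B-score, a plate-corrected calcium signal, over three deviations above library mean, with baseline fluorescence within five deviations of library mean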;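 note: RGS4 expression induced by doxycycline in cells with stable M3 receptor; B-score is computed from the integrated fluorescence ratio over baseline after carbachol; higher B-score means a larger calcium signal and so more RGS4 inhibition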
MrgX1 ag confirm: human MrgX1 agonism, re-confirmation screen; activation, % at 10 µM; MrgX1-HEK293, Fluo-4 calcium fluorescence, FDSS; actives 78% (n = 600); shares compounds with MrgX1 ag; AID 602412;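 active = calcium signal rise, corrected for plate position, at least 3 library SD high, with starting brightness within 5 such deviations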
HEK293 Ca flux: MrgX1 antagonist counter-screen hit in parental HEK293 cells. fluorescence ratio F(max-min)/F0 at 10 µM. shares compounds with MrgX1 antag. AID 624111. Fluo-4 calcium fluorescence, FDSS. actives 2% (n = 4,000);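 active = duplicate-averaged calcium fluorescence ratio at least three times the standard deviation of buffer wells, a nonspecific response in parental cells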
HEK293 Ca counter: counter-screen for MrgX1 allosteric activators: effect in parental HEK293 cells | AID 624114 | shares compounds with MrgX1 antag | actives 0.4% (n = 4,000) | parental HEK293 calcium flux, Fluo-4 fluorescence ratio; hits give high values | fluorescence ratio F(max-min)/F0 at 10 µM;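 active = calcium fluorescence ratio, averaged over duplicates, at least 3 SD of the buffer-well ratio, meaning a nonspecific response in receptor-free cells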;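 note: untransfected parental HEK293 lacking MrgX1 used as counterscreen for MrgX1 allosteric activators; fluorescence change taken during the second addition on a kinetic imager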
HEK293 Ca cntr2: MrgX1 activator counter-screen hit in parental HEK293 cells. shares compounds with MrgX1 antag. Fluo-4 calcium fluorescence (FDSS); hits give high values. fluorescence ratio F(max-min)/F0 at 10 µM. actives 8.7% (n = 4,000). AID 624115;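 active = calcium fluorescence ratio at least three times the spread of buffer wells, meaning a non-specific response in parental cells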
Hits are given with their value; 0 = inactive; - = no result shown.

SMILES	Cl transport mod	MrgX1 ag	RGS4 pot	MrgX1 PAM	MrgX1 antag	RGS4 inh	MrgX1 ag confirm	HEK293 Ca flux	HEK293 Ca counter	HEK293 Ca cntr2
CCOC(=O)N1CCN(C(=O)NC2CCCCC2)CC1	0	0	0	0	0	0	-	-	-	-
O=C(CSCc1ccccc1)N1CCN(c2ccc(F)cc2)CC1	0	0	0	0	0	0	-	-	-	-
O=C(COc1ccc(Cl)cc1)NNC(=S)NCc1ccccc1	-	0	0	0	0	0	-	-	-	-
COc1ccc(CN(CCN(C)C)c2ccccn2)cc1	0	0	0	0	0	0	-	-	-	-
COC(=O)C1=C(CSc2nc3c(cc2C#N)CN(C)CC3)OC(N)=C(C#N)C1c1ccccc1F (centres undefined)	0	42	0	0	0	0	265%	0	0	57
CCN(CC)c1ccc(C=C2C(=O)OC3(CCCC3)OC2=O)cc1	0	74	0	0	0	0	440%	0	0	110
COc1ccc(-c2csc(NC(=O)CN3C(=O)C4CCCCC4C3=O)n2)cc1OC (centres undefined)	-	30	0	0	0	0	0	0	0	0
Oc1c(C(c2ccccn2)N2CCCCC2)cc(Cl)c2cccnc12 (centres undefined)	0	32	0	0	0	0	97%	0	0	0
O=c1c2cc(Cl)ccc2nc(-c2ccc([N+](=O)[O-])cc2)n1O	49	72	0	0	0	0	270%	0	0	63
O=c1oc(-c2ccccc2Cl)nc2ccsc12	-	51	0	0	0	0	210%	0	0	60
Cc1cc(C)n(-c2nc3ccccc3c(=O)n2OCc2ccc(F)cc2)n1	0	0	0	0	0	0	-	-	-	-
O=C(c1cccc(Cl)c1)N1CCCC(C(=O)N2CCN(c3ccccc3)CC2)C1 (centres undefined)	-	0	0	0	0	0	-	-	-	-
Cc1nn(-c2ccccc2)c2c1C(c1ccc(Cl)cc1)N(c1ccccc1)C(=O)N2 (centres undefined)	0	0	0	0	0	0	-	-	-	-
COc1ccc(S(=O)(=O)N2CCCCCC2)cc1C(=O)N(CC(C)C)C1CCS(=O)(=O)C1 (centres undefined)	-	0	0	0	0	0	-	-	-	-
COc1ccccc1CC(=O)Nc1nc(-c2ccc(F)c(F)c2)cs1	-	0	0	0	0	0	-	-	-	-
CSc1ccc(C2NC(=O)c3c(sc4c3CCN(C)C4)N2)cc1 (centres undefined)	0	28	0	0	0	0	101%	0	0	0
O=c1c2cc(Br)ccc2nc(-c2ccc(Cl)cc2)n1O	-	143	0	0	0	0	661%	0	0	129
COc1ccc(C(=O)NC(=S)N2CCCCC2)cc1	0	0	0	0	0	0	-	-	-	-
Cc1cc(C)c2c(c1)/C(=N\N=c1\sc3ccccc3n1C)C(=O)N2	0	0	0	0	0	0	-	-	-	-
CC(=O)COc1cccc2ccc(/C=C/c3ccc(Br)s3)nc12	-	38	0	0	0	0	163%	0	0	49
Cc1cccc(C2c3[nH]c4ccccc4c3CCN2C(=O)CN2CCOC2=O)n1 (centres undefined)	0	0	0	0	0	0	-	-	-	-
COc1ccc(S(=O)(=O)CC(=O)c2cc3cc(Br)ccc3oc2=O)cc1	-	70	0	0	0	0	326%	0	0	61
CCC1c2ccc(C)n2CCN1C(=O)Nc1cc(Cl)ccc1OC (centres undefined)	0	33	0	0	0	0	0	0	0	0
COc1ccc(-c2csc(NC(=O)CSCc3c(C)noc3C)n2)cc1OC	-	44	0	0	0	0	0	0	0	0
O=C(O)c1ccc(CSc2nnc(-c3ccccc3Br)o2)cc1	-	0	0	0	0	0	-	-	-	-
SMILES	Cl transport mod	MrgX1 ag	RGS4 pot	MrgX1 PAM	MrgX1 antag	RGS4 inh	MrgX1 ag confirm	HEK293 Ca flux	HEK293 Ca counter	HEK293 Ca cntr2
COC(=O)C1=C(C)OC(N)=C(C#N)C1c1ccccc1F (centres undefined)	0	27	0	0	0	0	170%	0	0	64
CC(C)c1ccc(N(C(=O)c2csnn2)C(C(=O)NC2CCCC2)c2cccnc2)cc1 (centres undefined)	-	33	0	0	0	0	0	0	0	0
CCOC(=O)c1c(CC(C)C)csc1NC(=O)c1ccccc1C(=O)O	0	37	0	0	0	0	220%	0	0	0
O=S(=O)(NC1CCCCC1N1CCC(O)CC1)c1ccccc1 (centres undefined)	-	0	0	0	0	0	-	-	-	-
CCOc1ccccc1CNC(=O)Cn1ccc2cc(S(=O)(=O)N3CCC(C)CC3)ccc21	-	0	0	0	0	0	-	-	-	-
COc1ccc(C(CNC(=O)c2cccc(NS(=O)(=O)c3ccc(Br)cc3)c2)N(C)C)cc1 (centres undefined)	-	0	0	0	0	0	-	-	-	-
COC(=O)c1cccc(S(=O)(=O)N2CCOCC2)c1	0	0	0	0	0	0	-	-	-	-
CNC(=O)c1c(NC(=O)c2ccc(N3C(=O)CCC3=O)cc2)sc2c1CCC(C)C2 (centres undefined)	-	0	0	0	0	0	-	-	-	-
CN1CCCC1CCNc1ccc2sc3ccccc3c(=O)c2c1 (centres undefined)	-	50	0	0	0	0	424%	0	0	118
Cc1occc1-c1nnc(SCC(=O)N2CCc3ccccc32)o1	0	37	0	0	0	0	207%	0	0	0
Cc1[nH][nH]c(=O)c1C(c1ccc(-c2cccc(Cl)c2)o1)c1c(C)[nH][nH]c1=O	-	29	0	0	0	0	198%	0	0	56
CCc1ccc(NC(=O)Cn2nc(C(=O)O)c3ccccc3c2=O)cc1	-	0	0	0	0	0	-	-	-	-
ClCc1nc2ccccc2c2ccccc12	-	44	0	0	0	0	88%	0	0	0
CC(=O)Nc1ccc(S(=O)(=O)/N=C2\SCCN2S(=O)(=O)c2ccc(NC(C)=O)cc2)cc1	-	41	0	0	0	0	270%	0	0	0
CCOC(=O)c1[nH]c2ccc(F)cc2c1N=C(C)N(CC)CC	-	50	0	0	0	0	116%	0	0	0
CC(=O)Nc1ccc(OS(=O)(=O)c2ccc(C(C)(C)C)cc2)cc1	0	0	0	0	0	0	-	-	-	-
CCOc1ccccc1NC(=O)CSc1ccc(-c2sc(C)nc2C)nn1	-	37	0	0	0	0	170%	0	0	0
